Active and inactive are the calls of the source. The rule behind the calls is not given here.
Assays:
Staphylococcus aureus [1] = assay: Antimicrobial activity against Staphylococcus aureus NE1506 harboring single transposon insertion mutation in V8 protease at 30 uM incubated for 18 hrs relative to control; format: functional
Procedure, shortened: (§1)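 CA-MRSA USA300 LAC derivative JE2 and single transposon insertion mutants derived from JE2, each lacking an extracellular protease gene, were exposed to peptides up to 30 μM. The read-out was percent growth inhibition. Peptides were dissolved in PBS, and tests were run in triplicate.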

Staphylococcus aureus [2] = assay: Antimicrobial activity against Staphylococcus aureus NE934 harboring single transposon insertion mutation in staphopain B at 30 uM incubated for 18 hrs relative to control; format: functional; procedure, shortened: as §1
Acinetobacter baumannii = assay: Anti-infective activity against Acinetobacter baumannii ATCC 19606 infected in neutropenic CD-1 mouse deep thigh infection model assessed as reduction in bacterial load at 0.16 mg/kg, ip measured after 4 days; format: functional, organism-based; conditions: time 4.0 day
Procedure, shortened: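 Neutropenic mice infected intramuscularly in right thigh with 10⁶ cells per mL A. baumannii ATCC 19606; single intraperitoneal peptide dose at 10× MIC; bacterial load determined 4 days after treatment (euthanized day 8); n = 6 per group from three inocula; one-way ANOVA with Dunnett's test versus untreated.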

Mus musculus [3] = assay: Induction of wound healing activity in immunosuppressed Balb/c mouse excisional dorsal wound infection model infected with Acinetobacter baumannii NCTC 13301 assessed as reduction in wound expansion at about 10 mg/kg treated for 7 days once daily; format: functional, organism-based; conditions: time 7.0 day
Mus musculus [4] = assay: Induction of wound healing activity in immunosuppressed Balb/c mouse excisional dorsal wound infection model infected with Acinetobacter baumannii NCTC 13301 assessed as closed wound at about 10 mg/kg treated for 7 days once daily measured after 20 days; format: functional, organism-based; conditions: time 20.0 day
Mus musculus [5] = assay: Induction of wound healing activity in immunosuppressed Balb/c mouse excisional dorsal wound infection model infected with Acinetobacter baumannii NCTC 13301 assessed as area of serocellular crust at about 10 mg/kg treated for 7 days once daily measured after 20 days; format: functional; conditions: time 20 day
[6] = Toxicity in immunosuppressed Balb/c mouse excisional dorsal wound infection model infected with Acinetobacter baumannii NCTC 13301 assessed as body weight loss at about 10 mg/kg treated for 7 days once daily measured after 45 days; format: organism-based; conditions: in vivo, 1080 h, time 45 day
Procedure, shortened: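 Excisional dorsal wound model in immunosuppressed mice infected with 5 × 10⁴ cells per mL of A. baumannii. Treated, PBS-treated and untreated groups were compared. Body weight and survival were followed for 45 days.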

[7] = Toxicity in immunosuppressed Balb/c mouse excisional dorsal wound infection model infected with Acinetobacter baumannii NCTC 13301 assessed as decrease in animal survival at about 10 mg/kg treated for 7 days once daily measured after 45 days; format: organism-based; conditions: in vivo, 1080 h, time 45 day
Enterococcus faecium = assay: Depolarization of cytoplasmic membrane in Enterococcus faecium ATCC 700221 at MIC measured for 45 mins by DiSC3-(5) dye based assay; format: functional, organism-based
Procedure, shortened: (§2)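 Bacteria loaded with membrane-potential dye DiSC3-(5), then treated with peptide at its MIC for the respective strain; depolarization read as rise in dye fluorescence; polymyxin B and levofloxacin as reference antibiotics.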

Staphylococcus aureus [8] = assay: Depolarization of cytoplasmic membrane in Staphylococcus aureus ATCC 12600 at MIC measured for 45 mins by DiSC3-(5) dye based assay; format: functional, organism-based; procedure, shortened: as §2
Klebsiella pneumoniae = assay: Depolarization of cytoplasmic membrane in Klebsiella pneumoniae ATCC 13883 at MIC measured for 45 mins by DiSC3-(5) dye based assay; format: functional, organism-based; procedure, shortened: as §2
Escherichia coli [9] = assay: Depolarization of cytoplasmic membrane in Escherichia coli ATCC 11775 at MIC measured for 45 mins by DiSC3-(5) dye based assay; format: functional, organism-based; procedure, shortened: as §2
Pseudomonas aeruginosa = assay: Induction of outer membrane permeabilization in Pseudomonas aeruginosa PAO1 measured for 20 mins by NPN uptake assay; format: functional, organism-based
Procedure, shortened: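 Outer-membrane permeabilization of Gram-negative bacteria read as rise in fluorescence of the lipophilic dye NPN, which enters only when outer-membrane integrity is compromised. Peptides applied at their MIC against the respective strain; polymyxin B and levofloxacin as reference antibiotics. Triplicates.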

Escherichia coli [10] = assay: Induction of outer membrane permeabilization in Escherichia coli ATCC 11775 measured for 20 mins by NPN uptake assay; format: functional, organism-based
CAKI-1 = assay: Anti-cancer activity against human CAKI-1 cells incubated for 72 hrs by Cell Titer Glo assay; format: functional, cell-based; conditions: CAKI-1, 72 h
HCT-116 [11] = assay: Anti-cancer activity against human HCT-116 cells incubated for 72 hrs by Cell Titer Glo assay; format: functional, cell-based; conditions: HCT-116, 72 h
HCT-15 = assay: Anti-cancer activity against human HCT-15 cells incubated for 72 hrs by Cell Titer Glo assay; format: functional, cell-based; conditions: HCT-15, 72 h
HL-60 [12] = assay: Anti-cancer activity against human HL-60 cells incubated for 72 hrs by Cell Titer Glo assay; format: functional, cell-based; conditions: HL-60, 72 h
K562 [13] = assay: Anti-cancer activity against human K562 cells incubated for 72 hrs by Cell Titer Glo assay; format: functional, cell-based; conditions: K562, 72 h
MCF7 [14] = assay: Anti-cancer activity against human MCF7 cells incubated for 72 hrs by Cell Titer Glo assay; format: functional, cell-based; conditions: MCF7, 72 h
MDA-MB-231 = assay: Anti-cancer activity against human MDA-MB-231 cells incubated for 72 hrs by Cell Titer Glo assay; format: functional, cell-based; conditions: MDA-MB-231, 72 h
T47D = assay: Anti-cancer activity against human T47D cells incubated for 72 hrs by Cell Titer Glo assay; format: functional, cell-based
[15] = Anti-cancer activity against human MEC-1 cells incubated for 24 hrs by WST assay; format: functional, cell-based; conditions: MEC1, 24 h
K562 [16] = assay: Anti-cancer activity against human K562 cells at 10 uM incubated for 30 mins; format: functional, cell-based
HL-60 [17] = assay: pH-dependent anticancer activity against human HL-60 cells in DMEM medium at 10 uM incubated for 1 hr; format: functional, cell-based
Procedure, shortened: (§3)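 Cells cultured in RPMI, DMEM or PBS, each adjusted to pH 8, 7 or 6, plus one unadjusted (~7.6). Peptide at 10 μM for only 1 h, to limit pH drift from CO₂-bicarbonate buffering. Cell viability read. Controls were melittin, ampicillin and PBS. Two independent repetitions; effects analysed by ANOVA.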

HL-60 [18] = assay: pH-dependent anticancer activity against human HL-60 cells in PBS medium at 10 uM incubated for 1 hr; format: functional, cell-based; procedure, shortened: as §3
K562 [19] = assay: pH-dependent anticancer activity against human K562 cells in RPMI medium at 10 uM incubated for 1 hr; format: functional, cell-based; procedure, shortened: as §3
K562 [20] = assay: pH-dependent anticancer activity against human K562 cells in DMEM medium at 10 uM incubated for 1 hr; format: functional, cell-based; procedure, shortened: as §3
HCT-116 [21] = assay: pH-dependent anticancer activity against human HCT-116 cells in RPMI medium at 10 uM incubated for 1 hr; format: functional, cell-based; procedure, shortened: as §3
HCT-116 [22] = assay: pH-dependent anticancer activity against human HCT-116 cells in DMEM medium at 10 uM incubated for 1 hr; format: functional, cell-based; procedure, shortened: as §3
MCF7 [23] = assay: pH-dependent anticancer activity against human MCF7 cells in DMEM medium at 10 uM incubated for 1 hr; format: functional, cell-based; procedure, shortened: as §3
MCF7 [24] = assay: pH-dependent anticancer activity against human MCF7 cells in PBS medium at 10 uM incubated for 1 hr; format: functional, cell-based; procedure, shortened: as §3
B cell = assay: Cytotoxicity against human B-lymphocytes assessed as deleterious effect upto 50 uM by flow cytometry; format: toxicity, cell-based
Procedure, shortened: (§4)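 Whole blood from a healthy donor treated with peptides up to 50 μM; effect on B and T lymphocytes, granulocytes and monocytes assessed.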

[25] = Cytotoxicity against human granulocytes assessed as deleterious effect upto 50 uM by flow cytometry; format: toxicity, cell-based; conditions: granulocyte; procedure, shortened: as §4

## H-KKKKLKKILKKLFQFINQLDNQLQDIKQNK-NH2
Staphylococcus aureus [1]
  inhibition at 30 µM: < 45%
Staphylococcus aureus [2]
  inhibition at 30 µM: < 45%
Acinetobacter baumannii
  Activity: Active
Mus musculus [3]
  Activity: Active
Mus musculus [4]
  Activity: Active
Mus musculus [5]
  Activity: <10 mm2
[6]
  Activity: Toxic
[7]
  Activity: Toxic
Enterococcus faecium
  Activity: Active
Staphylococcus aureus [8]
  Activity: Active
Klebsiella pneumoniae
  Activity: Active
Escherichia coli [9]
  Activity: Active
Pseudomonas aeruginosa
  Activity: Active
Escherichia coli [10]
  Activity: Active
CAKI-1
  IC50: 1 µM
HCT-116 [11]
  IC50: 1 µM
HCT-15
  IC50: 1 µM
HL-60 [12]
  IC50: 1 µM
K562 [13]
  IC50: 1 µM
MCF7 [14]
  IC50: 1 µM
MDA-MB-231
  IC50: 1 µM
T47D
  IC50: 1 µM
[15]
  IC50: ≤ 10 µM
K562 [16]
  Activity: Active
HL-60 [17]
  Activity: Active
HL-60 [18]
  Activity: Active
K562 [19]
  Activity: Active
K562 [20]
  Activity: Active
HCT-116 [21]
  Activity: Active
HCT-116 [22]
  Activity: Active
MCF7 [23]
  Activity: Active
MCF7 [24]
  Activity: Active
B cell
  Activity: Non-Toxic
[25]
  Activity: Non-Toxic

From ChEMBL document CHEMBL5576140, “Computational Design of Pore-Forming Peptides with Potent Antimicrobial and Anticancer Activities” (J Med Chem, 2024)
